Data published in PubChem BioAssay.
Results filed as inconclusive are left out.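 The calls were made as follows, unless noted: active = viability at or below 27.92% in each of two runs, the all-compound median minus 4 SD; inconclusive = no clear call, values can overlap the other calls; inactive = the rest.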

Legend:
[1] = S. cerevisiae growth inhibition in permissive medium (OD615), pilot counter-assay for S. cerevisiae lifespan shortening project, permissive growth control (AID 705;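 active = growth inhibition above 25% in both replicates, a cutoff set 3 SD above the mean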); conditions: OD615, 24 h, at 10 µM, stronger effect = higher value
In short: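 Material: engineered DeaD yeast; compound dosing: one dose 10 µM, DMSO 0.25% final; measure: yeast growth inhibition indicated by reduced 24 h OD615; detection: OD615 turbidity read; incubation: cells pre-grown 4 h, then 24 h compound exposure, 30 °C humidified; medium: permissive synthetic complete medium with raffinose and galactose carbon sources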

[2] = S. cerevisiae growth inhibition in restrictive medium, OD615, pilot screen, restrictive growth control, yeast lifespan reduction project (AID 706;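 active = growth inhibition above a set limit, 3 SD over mean compound inhibition, in both replicates, cut at about 43% in these data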;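 also: modified DeaD lifespan yeast strain shifted to restrictive glucose medium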); conditions: OD615, 48 h, at 10 µM, stronger effect = higher value
In short: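 material = engineered S. cerevisiae DeaD strain | medium = glucose-based CSMM-D restrictive medium | times = 4 h pre-incubation, 48 h exposure at 30 °C | technique = OD615 absorbance reading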

[3] = doxorubicin toxicity protection in MRP-1 cells – H69AR cells, CellTiter-Glo, duplicate, MRP-1 activator project, pilot screen (AID 807;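 active = viability increase at or above a cutoff of the median across tested compounds plus 3 SD, cut at about 8.5% in these data, passing the limit was not always enough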;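 also: compound pretreatment 18-22 h then 72 h combined with doxorubicin; 0% = doxorubicin alone and 100% = vehicle without doxorubicin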); conditions: H69AR viability with doxorubicin, CellTiter-Glo luminescence; at 10 µM; stronger effect = higher value
[4] = viability of HCT116 without oncogenic beta-catenin – human colon tumor cells, pilot screen (AID 823;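 active = cell viability at or below a set limit in both duplicate runs, the limit being the all-compound median minus 4 SD, cut at about 23% in these data, passing the limit was not always enough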;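 also: 0% = wells killed by 20 µM Hyamine and 100% = untreated DMSO cell wells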); conditions: HCT116 beta-catenin knockout viability, CellTiter-Glo, 60 h; at 10 µM; stronger effect = lower value
[5] = viability of PTEN-null HCT116 cells – cell-based, HCT116 clonal line, CellTiter-Glo, pilot screen (AID 824); conditions: HCT116 PTEN-deleted viability, 60 h, at 10 µM, stronger effect = lower value;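 also: 0% = 20 µM Hyamine control and 100% = vehicle cell control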
[6] = RAM pathway blockade in budding yeast – dse1pr::URA3 reporter, 5-FOA selection, pilot screen (AID 869;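 active = inhibition over a set limit, the all-compound mean plus 3 SD, in both replicate runs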;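 also: 0% = DMSO wells with no growth and 100% = 10 µM 1-NA-PP1 with full growth; RAM network block rescues cells from 5-FOA so hits raise OD615 growth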); conditions: S. cerevisiae dse1pr::URA3 5-FOA growth, OD615, 2 d; at 10 µM; stronger effect = higher value; strain carries analog-sensitive mutant Cbk1 kinase
[7] = RAM signaling pathway blockade in yeast – S. cerevisiae, Pdr1DBD-CYC8 efflux-inhibited sensitized strain, primary screen (AID 1298;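 active = RAM network inhibition above 8.4% in each of two replicates, 3 SD over the compound average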;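 also: 0% = DMSO untreated cells without growth and 100% = 10 µM 1-NA-PP1 full growth; higher means more yeast growth rescued from 5-FOA killing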); conditions: S. cerevisiae cbk1-as DSE1-URA3 strain, 5-FOA growth OD615, 2 d; at 50 µM; stronger effect = higher value

CCCCn1cc(C(C)(C)C)c(C#N)c1NC(C)=O
inactive: growth inhibition [1] -21.7% | growth inhibition [2] -4.88% | viability increase [3] -1.24% | viability [4] 97.8% | viability [5] 98.8% | inhibition [6] 1.43% | RAM network inhibition [7] 5.33%

O=S(=O)(c1ccc(Cl)c(Cl)c1)N1CCc2nc3ccccc3n2CC1
inactive: growth inhibition [1] -5.17% | growth inhibition [2] 4.47% | viability increase [3] -1.28% | viability [4] 98.9% | viability [5] 102% | inhibition [6] 1.75% | RAM network inhibition [7] 6.73%

CCc1nc(C)cn1S(=O)(=O)c1cc(C)c(OC)cc1C
inactive: growth inhibition [1] -0.385% | growth inhibition [2] 0.98% | viability increase [3] 0.56% | viability [4] 102% | viability [5] 103% | inhibition [6] 1.69% | RAM network inhibition [7] 12.1%

COc1ccc(Br)cc1S(=O)(=O)N1CCN=C1C
inactive: growth inhibition [1] -0.525% | growth inhibition [2] -18.3% | viability increase [3] -1.79% | viability [4] 91.1% | viability [5] 83.4% | inhibition [6] 0.79% | RAM network inhibition [7] -0.12%

COc1ccc(C)c(S(=O)(=O)Nc2ccc(OCC(=O)O)cc2)c1
inactive: growth inhibition [1] 2.53% | growth inhibition [2] -4.93% | viability increase [3] -1.41% | viability [4] 99% | viability [5] 102% | inhibition [6] 0.345% | RAM network inhibition [7] -1.4%

CCc1ccc(S(=O)(=O)NCc2csc(-c3cccnc3)n2)s1
inactive: growth inhibition [1] -13.1% | growth inhibition [2] 1.16% | viability increase [3] -0.39% | viability [4] 103% | viability [5] 101% | inhibition [6] 2.68% | RAM network inhibition [7] 2.28%

CCOc1ccccc1C1CC(c2ccccc2)Nc2nc(N)nn21 (centres undefined)
inactive: growth inhibition [1] -1.36% | growth inhibition [2] 8.93% | viability increase [3] -1.31% | viability [4] 97.2% | viability [5] 88.2% | inhibition [6] 2.27% | RAM network inhibition [7] 2.72%

Cn1c(=O)c2c(SC3CCCC3)nc(C3CC3)nc2n(C)c1=O
inactive: growth inhibition [1] 3.3% | growth inhibition [2] -9.07% | viability increase [3] 1.43% | viability [4] 91% | viability [5] 86.3% | inhibition [6] 2.54% | RAM network inhibition [7] 2.78%

COc1ccc2[nH]c(C)c(CCN3C(=O)C4C5C=CC(C5)C4C3=O)c2c1 (centres undefined)
inactive: growth inhibition [1] -3.19% | growth inhibition [2] 5.9% | viability increase [3] -2.43% | viability [4] 106% | viability [5] 94.9% | inhibition [6] 0.285% | RAM network inhibition [7] 4.02%

C=CCn1c(=N)c(C(=O)NCCCOC)cc2c(=O)n3cccc(C)c3nc21
inactive: growth inhibition [1] 2.23% | growth inhibition [2] 0.115% | viability increase [3] -2.3% | viability [4] 83.8% | viability [5] 88.5% | inhibition [6] 0.4% | RAM network inhibition [7] -0.47%

COc1ccccc1N1CCN(C(=O)CCCCn2c(=O)[nH]c3ccsc3c2=O)CC1
inactive: growth inhibition [1] -4.33% | growth inhibition [2] 7.52% | viability increase [3] -2.84% | viability [4] 94% | viability [5] 88.5% | inhibition [6] 2.13% | RAM network inhibition [7] 5.16%

COc1ccc(OC)c2c1sc(=NC(=O)CN1C(=O)CCC1=O)n2C
inactive: growth inhibition [1] -3.75% | growth inhibition [2] 5.91% | viability increase [3] -1.92% | viability [4] 92.7% | viability [5] 87.4% | inhibition [6] 1.16% | RAM network inhibition [7] 2.41%

CC1CCCCC1NS(=O)(=O)c1ccc(S(=O)(=O)N2CCN(CCC#N)CC2)cc1 (centres undefined)
inactive: growth inhibition [1] -0.665% | growth inhibition [2] -2.72% | viability increase [3] -2.84% | viability [4] 86.2% | viability [5] 87.8% | inhibition [6] 0.54% | RAM network inhibition [7] 3.44%

COc1ccc(C(=O)N2CCN(C(=O)c3ccco3)CC2)cc1
inactive: growth inhibition [1] 1.98% | growth inhibition [2] 6.93% | viability increase [3] -2.64% | viability [4] 100% | viability [5] 98.8% | inhibition [6] 1.56% | RAM network inhibition [7] 4.49%

CCC(Sc1nc2ccccc2[nH]1)C(=O)Nc1cc(C)on1 (centres undefined)
inactive: growth inhibition [1] -13% | growth inhibition [2] -17.9% | viability increase [3] 1.02% | viability [4] 100% | viability [5] 101% | inhibition [6] 1.1% | RAM network inhibition [7] -0.37%

CC(=O)Nc1ccc(NC(=O)C2CC(=O)N(c3cccc(C)c3C)C2)cc1 (centres undefined)
inactive: growth inhibition [1] -21.2% | growth inhibition [2] -8.03% | viability increase [3] -1.32% | viability [4] 93.8% | viability [5] 91.2% | inhibition [6] 0.435% | RAM network inhibition [7] 2.95%

Cc1ccc(NC(=O)CN(c2cc(C)cc(C)c2)S(=O)(=O)c2c(C)noc2C)nc1
inactive: growth inhibition [1] -8.61% | growth inhibition [2] -7.12% | viability increase [3] -3.03% | viability [4] 69.4% | viability [5] 70.6% | inhibition [6] 0.895% | RAM network inhibition [7] 7.84%

COc1ccccc1N1CSC2=C(C#N)C(c3ccc(SC)cc3)CC(=O)N2C1 (centres undefined)
inactive: growth inhibition [1] -1.16% | growth inhibition [2] 15.8% | viability increase [3] -5.15% | viability [4] 102% | viability [5] 94.7% | inhibition [6] 1.7% | RAM network inhibition [7] 3.52%

COc1ccc(C2C(C(=O)Nc3ccccc3OC)=C(C)Nc3ncnn32)cc1 (centres undefined)
inactive: growth inhibition [1] -18.5% | growth inhibition [2] 6.38% | viability increase [3] -3.68% | viability [4] 99.2% | viability [5] 94.4% | inhibition [6] 1.78% | RAM network inhibition [7] -2.3%

COC(=O)C1=C(C)N=c2s/c(=C3\C(=O)Nc4ccccc43)c(=O)n2C1c1ccccc1 (centres undefined)
inactive: growth inhibition [1] -2% | growth inhibition [2] -1.65% | viability increase [3] -4.83% | viability [4] 92.3% | viability [5] 91.6% | inhibition [6] 1.77% | RAM network inhibition [7] 3.17%

CCOC(=O)C1CCCN(c2c(NCCCN3CCCC(C)C3)c(=O)c2=O)C1 (centres undefined)
inactive: growth inhibition [1] 3.9% | growth inhibition [2] 3.15% | viability increase [3] -0.04% | viability [4] 99.1% | viability [5] 94.4% | inhibition [6] 2.96% | RAM network inhibition [7] -0.87%

Cn1c(Cn2c(=O)sc3ccccc32)nnc1SCC(=O)NCc1ccco1
inactive: growth inhibition [1] 0.17% | growth inhibition [2] 8.09% | viability increase [3] -4.73% | viability [4] 109% | viability [5] 104% | inhibition [6] 1.93% | RAM network inhibition [7] 6.92%

COc1ccc(-c2nnc3ccc(SCC(=O)N4CCCCC4)nn23)cc1OC
inactive: growth inhibition [1] 3.98% | growth inhibition [2] 18.9% | viability increase [3] -4.61% | viability [4] 98.3% | viability [5] 98.9% | inhibition [6] 0.24% | RAM network inhibition [7] 2.36%

Cc1nc2ccccc2c2oc(C(=O)NCCN3CCN(C)CC3)cc12
inactive: growth inhibition [1] -12.1% | growth inhibition [2] -15.1% | viability increase [3] -1.69% | viability [4] 89.4% | viability [5] 98.8% | inhibition [6] 1.64% | RAM network inhibition [7] 3.28%

Nc1cccc(C(=O)Nc2ccc3nc(-c4cccnc4)[nH]c3c2)c1
inactive: growth inhibition [1] -2% | growth inhibition [2] -4.3% | viability increase [3] -1.88% | viability [4] 109% | viability [5] 102% | inhibition [6] 2.84% | RAM network inhibition [7] 6.1%

COc1ccc(Cc2nc(-c3ccc(-n4cccc4)cc3)no2)cc1OC
inactive: growth inhibition [1] -2.5% | growth inhibition [2] -10.8% | viability increase [3] 2.61% | viability [4] 28% | viability [5] 54.7% | inhibition [6] 4.33% | RAM network inhibition [7] 9.02%

Cc1nc2ccccn2c1/C(O)=C1\C(=O)C(=O)N(CCCN(C)C)C1c1ccc(Cl)cc1 (centres undefined)
inactive: growth inhibition [1] -12.2% | growth inhibition [2] -4.13% | viability increase [3] -1.34% | viability [4] 109% | viability [5] 95.9% | inhibition [6] 0.18% | RAM network inhibition [7] -1.78%

O=C(NCCNC(=O)c1ccc(Br)o1)c1ccc(Br)o1
inactive: growth inhibition [1] -7.92% | growth inhibition [2] 4.26% | viability increase [3] 1.39% | viability [4] 99.1% | viability [5] 105% | inhibition [6] 0.39% | RAM network inhibition [7] 0.1%

COc1cccc(-n2c(Cc3cc(=O)[nH]c(=O)[nH]3)nnc2SCC(=O)NC2CCCC2)c1
inactive: growth inhibition [1] -6.3% | growth inhibition [2] 8.16% | viability increase [3] -0.03% | viability [4] 101% | viability [5] 101% | inhibition [6] 2.87% | RAM network inhibition [7] -1.25%

COc1cc(CC(=O)O)c(C(C)=O)cc1OC
inactive: growth inhibition [1] 0.26% | growth inhibition [2] 0.155% | viability increase [3] -1.29% | viability [4] 100% | viability [5] 102% | inhibition [6] 0.365% | RAM network inhibition [7] -0.36%

c1ccc(-n2cnnc2SCc2cn3ccccc3n2)cc1
inactive: growth inhibition [1] 5.34% | growth inhibition [2] 20.6% | viability increase [3] -4.4% | viability [4] 101% | viability [5] 95.6% | inhibition [6] 1.19% | RAM network inhibition [7] 7.66%

O=C(Nc1ccccc1Cl)N1CCN(c2ccc3nnc(-c4ccccc4)n3n2)CC1
inactive: growth inhibition [1] 6.99% | growth inhibition [2] 29.4% | viability increase [3] -4.19% | viability [4] 79.4% | viability [5] 74.8% | inhibition [6] 0.435% | RAM network inhibition [7] 2.07%
